Source: the M2OR odorant receptor database
Changes are numbered by the printed parent chain.

Tests used:
Conditions in all cases: stereoisomer not certain
O56A4 I247V = test system: T1, O56A4 I247V
T1 sequence (whole entry): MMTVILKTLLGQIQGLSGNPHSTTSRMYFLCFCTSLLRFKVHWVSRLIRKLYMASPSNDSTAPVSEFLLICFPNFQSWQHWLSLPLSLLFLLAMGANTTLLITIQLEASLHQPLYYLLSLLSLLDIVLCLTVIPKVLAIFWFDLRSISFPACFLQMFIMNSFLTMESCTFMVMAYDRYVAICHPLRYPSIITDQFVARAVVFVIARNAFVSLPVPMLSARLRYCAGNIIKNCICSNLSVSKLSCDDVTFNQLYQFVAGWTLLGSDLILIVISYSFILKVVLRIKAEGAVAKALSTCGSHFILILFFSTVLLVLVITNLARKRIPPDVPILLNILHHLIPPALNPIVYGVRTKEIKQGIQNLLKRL
Procedure, shortened: (§1)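 Each receptor–molecule pair is labelled responsive or non-responsive (inactive) according to whether the original authors judged the measured signal statistically different from baseline. The data were taken from the main text and supplementary material of published papers and checked for typos and inconsistencies. Assay methods differed by source, with transient luciferase assays in mammalian cell lines being common.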

O56A4 = test system: T2, O56A4
T2 sequence (whole entry): T1 sequence (whole entry) with V247I
Procedure, shortened: as §1

O56A5 V104L = test system: T3, O56A5 V104L
T3 sequence (whole entry): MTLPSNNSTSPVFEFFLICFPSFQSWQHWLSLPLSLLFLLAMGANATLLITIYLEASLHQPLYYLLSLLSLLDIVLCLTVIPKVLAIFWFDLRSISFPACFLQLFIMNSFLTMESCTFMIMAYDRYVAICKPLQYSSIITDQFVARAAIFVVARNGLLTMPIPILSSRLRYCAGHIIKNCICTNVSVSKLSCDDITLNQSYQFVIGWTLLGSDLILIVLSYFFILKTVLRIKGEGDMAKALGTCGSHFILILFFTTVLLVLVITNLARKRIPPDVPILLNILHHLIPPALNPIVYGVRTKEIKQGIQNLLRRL
Procedure, shortened: as §1

O56B1 C106R L214F = test system: T4, O56B1 C106R L214F
T4 sequence (whole entry): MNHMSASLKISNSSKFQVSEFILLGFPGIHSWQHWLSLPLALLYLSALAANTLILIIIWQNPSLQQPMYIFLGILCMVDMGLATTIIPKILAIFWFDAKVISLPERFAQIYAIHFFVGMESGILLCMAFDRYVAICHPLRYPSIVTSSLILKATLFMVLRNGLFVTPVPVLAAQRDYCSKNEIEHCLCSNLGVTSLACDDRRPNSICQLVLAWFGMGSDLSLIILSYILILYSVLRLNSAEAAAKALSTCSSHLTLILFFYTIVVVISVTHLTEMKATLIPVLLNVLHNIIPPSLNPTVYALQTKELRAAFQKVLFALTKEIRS
Procedure, shortened: as §1

O56B1 L214F = test system: T5, O56B1 L214F
T5 sequence (whole entry): T4 sequence (whole entry) with R106C
Procedure, shortened: as §1

O56B4 = test system: T6, O56B4
T6 sequence (whole entry): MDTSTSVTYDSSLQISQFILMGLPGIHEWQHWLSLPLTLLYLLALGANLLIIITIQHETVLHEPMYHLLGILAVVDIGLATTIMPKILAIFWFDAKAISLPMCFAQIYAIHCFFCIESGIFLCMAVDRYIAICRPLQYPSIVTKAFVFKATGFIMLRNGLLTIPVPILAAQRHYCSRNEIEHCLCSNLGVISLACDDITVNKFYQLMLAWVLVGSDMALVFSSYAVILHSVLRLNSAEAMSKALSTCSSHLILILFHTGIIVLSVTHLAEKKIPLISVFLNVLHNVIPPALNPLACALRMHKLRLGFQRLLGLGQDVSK
Procedure, shortened: as §1

O5AC2 = test system: T7, O5AC2
T7 sequence (whole entry): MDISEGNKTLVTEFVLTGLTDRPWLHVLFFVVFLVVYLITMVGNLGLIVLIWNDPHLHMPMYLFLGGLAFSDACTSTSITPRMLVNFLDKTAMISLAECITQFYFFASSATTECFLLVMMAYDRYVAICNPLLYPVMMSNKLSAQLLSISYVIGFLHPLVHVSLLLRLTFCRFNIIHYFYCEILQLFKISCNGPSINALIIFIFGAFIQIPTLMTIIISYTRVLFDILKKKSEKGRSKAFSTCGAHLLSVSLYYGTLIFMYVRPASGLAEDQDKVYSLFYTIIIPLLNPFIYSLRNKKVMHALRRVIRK
Procedure, shortened: as §1

O5AK2 M92I = test system: T8, O5AK2 M92I
T8 sequence (whole entry): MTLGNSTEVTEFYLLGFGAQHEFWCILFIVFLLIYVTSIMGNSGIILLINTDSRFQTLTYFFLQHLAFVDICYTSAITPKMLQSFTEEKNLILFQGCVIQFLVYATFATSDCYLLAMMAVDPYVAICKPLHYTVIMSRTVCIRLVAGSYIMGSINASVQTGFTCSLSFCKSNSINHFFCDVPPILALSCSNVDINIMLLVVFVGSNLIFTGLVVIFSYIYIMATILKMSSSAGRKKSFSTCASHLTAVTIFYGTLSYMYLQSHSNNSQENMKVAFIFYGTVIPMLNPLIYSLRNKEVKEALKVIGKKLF
Procedure, shortened: as §1

O5AN1 C142Y L289F = test system: T9, O5AN1 C142Y L289F
T9 sequence (whole entry): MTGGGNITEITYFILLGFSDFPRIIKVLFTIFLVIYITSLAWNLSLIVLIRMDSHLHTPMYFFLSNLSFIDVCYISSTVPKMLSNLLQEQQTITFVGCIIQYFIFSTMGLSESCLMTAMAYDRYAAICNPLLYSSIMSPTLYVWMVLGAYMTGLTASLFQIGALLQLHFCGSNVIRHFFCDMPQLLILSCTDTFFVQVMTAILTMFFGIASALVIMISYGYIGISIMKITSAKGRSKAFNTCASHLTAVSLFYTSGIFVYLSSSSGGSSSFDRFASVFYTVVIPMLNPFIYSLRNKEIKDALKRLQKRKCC
Procedure, shortened: as §1

O5AN1 L289F = test system: T10, O5AN1 L289F
T10 sequence (whole entry): T9 sequence (whole entry) with Y142C
Procedure, shortened: as §1

O5AP2 A105T = test system: T11, O5AP2 A105T
T11 sequence (whole entry): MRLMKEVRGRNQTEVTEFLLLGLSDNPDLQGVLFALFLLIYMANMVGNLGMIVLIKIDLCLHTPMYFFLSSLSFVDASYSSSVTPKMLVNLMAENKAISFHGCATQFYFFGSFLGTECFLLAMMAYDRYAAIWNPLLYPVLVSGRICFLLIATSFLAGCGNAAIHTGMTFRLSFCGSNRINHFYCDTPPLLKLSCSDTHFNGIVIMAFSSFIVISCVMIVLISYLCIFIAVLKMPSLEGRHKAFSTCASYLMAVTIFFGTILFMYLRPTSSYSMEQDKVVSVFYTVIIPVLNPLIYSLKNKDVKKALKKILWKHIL
Procedure, shortened: as §1

O5AU1 = test system: T12, O5AU1
T12 sequence (whole entry): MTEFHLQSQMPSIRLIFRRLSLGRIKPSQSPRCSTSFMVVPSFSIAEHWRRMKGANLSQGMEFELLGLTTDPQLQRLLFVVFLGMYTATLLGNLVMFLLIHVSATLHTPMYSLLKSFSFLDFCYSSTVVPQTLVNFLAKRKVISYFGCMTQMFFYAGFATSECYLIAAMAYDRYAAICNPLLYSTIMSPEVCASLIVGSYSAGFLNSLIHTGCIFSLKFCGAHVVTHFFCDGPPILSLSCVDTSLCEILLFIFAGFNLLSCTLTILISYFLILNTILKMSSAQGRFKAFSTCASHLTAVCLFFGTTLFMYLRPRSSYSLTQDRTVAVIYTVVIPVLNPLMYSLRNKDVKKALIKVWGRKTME
Procedure, shortened: as §1

O5H14 = test system: T13, O5H14
T13 sequence (whole entry): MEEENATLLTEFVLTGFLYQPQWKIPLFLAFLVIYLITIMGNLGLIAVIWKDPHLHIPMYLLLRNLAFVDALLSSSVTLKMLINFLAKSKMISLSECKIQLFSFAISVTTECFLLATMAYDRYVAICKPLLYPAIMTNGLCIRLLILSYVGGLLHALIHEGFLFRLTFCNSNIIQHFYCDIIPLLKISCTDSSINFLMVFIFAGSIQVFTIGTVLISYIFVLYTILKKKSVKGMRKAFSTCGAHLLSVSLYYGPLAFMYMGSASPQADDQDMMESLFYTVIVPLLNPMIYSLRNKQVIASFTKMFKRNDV
Procedure, shortened: as §1

O5H15 V108I S148T T167S = test system: T14, O5H15 V108I S148T T167S
T14 sequence (whole entry): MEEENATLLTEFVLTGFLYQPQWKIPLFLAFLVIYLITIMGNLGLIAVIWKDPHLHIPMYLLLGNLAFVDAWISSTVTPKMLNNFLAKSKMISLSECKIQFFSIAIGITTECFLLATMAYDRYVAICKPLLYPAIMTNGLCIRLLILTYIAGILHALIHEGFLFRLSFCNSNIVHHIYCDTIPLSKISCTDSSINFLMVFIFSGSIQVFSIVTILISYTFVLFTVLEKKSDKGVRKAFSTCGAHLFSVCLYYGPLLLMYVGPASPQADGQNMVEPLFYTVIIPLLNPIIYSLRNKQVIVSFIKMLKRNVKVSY
Procedure, shortened: as §1

O6C65 T222A = test system: T15, O6C65 T222A
T15 sequence (whole entry): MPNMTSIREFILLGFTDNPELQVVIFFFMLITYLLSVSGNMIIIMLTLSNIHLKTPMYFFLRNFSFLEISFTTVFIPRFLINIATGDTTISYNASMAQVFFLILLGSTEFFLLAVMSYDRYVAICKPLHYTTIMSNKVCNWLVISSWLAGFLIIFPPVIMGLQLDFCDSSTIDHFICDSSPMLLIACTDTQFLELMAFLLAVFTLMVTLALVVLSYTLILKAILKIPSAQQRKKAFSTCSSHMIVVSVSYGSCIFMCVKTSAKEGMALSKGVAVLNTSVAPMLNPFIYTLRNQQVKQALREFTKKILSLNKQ
Procedure, shortened: as §1

O6C70 L181P = test system: T16, O6C70 L181P
T16 sequence (whole entry): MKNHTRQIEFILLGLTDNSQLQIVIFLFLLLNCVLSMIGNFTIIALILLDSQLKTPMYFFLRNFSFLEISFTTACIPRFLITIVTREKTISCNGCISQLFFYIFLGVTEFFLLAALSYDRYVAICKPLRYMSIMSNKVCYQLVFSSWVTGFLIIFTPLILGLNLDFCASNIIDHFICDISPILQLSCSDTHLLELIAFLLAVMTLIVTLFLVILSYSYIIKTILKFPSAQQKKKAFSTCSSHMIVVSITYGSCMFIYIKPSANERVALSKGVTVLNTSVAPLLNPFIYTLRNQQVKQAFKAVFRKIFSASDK
Procedure, shortened: as §1

O7E24 S193F P242S = test system: T17, O7E24 S193F P242S
T17 sequence (whole entry): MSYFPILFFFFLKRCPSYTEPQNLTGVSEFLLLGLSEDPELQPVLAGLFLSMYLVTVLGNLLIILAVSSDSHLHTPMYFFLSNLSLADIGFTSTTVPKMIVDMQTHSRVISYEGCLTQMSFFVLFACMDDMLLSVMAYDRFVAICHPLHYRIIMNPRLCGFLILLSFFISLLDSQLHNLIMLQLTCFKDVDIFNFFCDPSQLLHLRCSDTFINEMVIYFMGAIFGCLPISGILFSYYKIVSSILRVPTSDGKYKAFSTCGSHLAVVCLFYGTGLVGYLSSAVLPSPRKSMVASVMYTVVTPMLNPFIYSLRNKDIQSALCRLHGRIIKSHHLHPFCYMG
Procedure, shortened: as §1

O7E24 = test system: T18, O7E24
T18 sequence (whole entry): T17 sequence (whole entry) with F193S
Procedure, shortened: as §1

OR10A2 (Homo sapiens) = molecular target: T19, OR10A2 (Homo sapiens) (UniProt Q9H208)
T19 sequence (whole entry): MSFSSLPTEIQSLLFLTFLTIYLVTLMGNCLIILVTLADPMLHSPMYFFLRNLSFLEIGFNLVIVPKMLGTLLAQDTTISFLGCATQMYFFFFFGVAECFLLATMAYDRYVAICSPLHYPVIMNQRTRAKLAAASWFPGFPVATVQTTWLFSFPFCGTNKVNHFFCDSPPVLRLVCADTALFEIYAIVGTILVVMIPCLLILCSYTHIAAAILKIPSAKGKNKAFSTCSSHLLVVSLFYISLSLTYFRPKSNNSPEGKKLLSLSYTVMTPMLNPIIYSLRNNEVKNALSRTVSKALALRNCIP
Procedure, shortened: as §1

O5AN1 = test system: T20, O5AN1
T20 sequence (whole entry): T9 sequence (whole entry) with K26T, Y142C, F159S, C190S, Q197R, V214I, Y221S, F289L, K309R
Procedure, shortened: as §1

Measured: odorant receptor agonist call;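 note: active if original authors judged signal statistically different from baseline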

CCC1OC(C)=C(O)C1=O (centres undefined)
inactive: O56A4 I247V | O56A4 | O56A5 V104L | O56B1 C106R L214F | O56B1 L214F | O56B4 | O5AC2 | O5AK2 M92I | O5AN1 C142Y L289F | O5AN1 L289F | O5AP2 A105T | O5AU1 | O5H14 | O5H15 V108I S148T T167S | O6C65 T222A | O6C70 L181P | O7E24 S193F P242S | O7E24 | OR10A2 (Homo sapiens)

CCCCCCCCCCCCCC(C)=O
inactive: O5AN1

CC1=C(O)C(=O)C(C)O1 (centres undefined)
inactive: O56A4 I247V | O56A4 | O56A5 V104L | O56B1 C106R L214F | O56B1 L214F | O56B4 | O5AC2 | O5AK2 M92I | O5AN1 C142Y L289F | O5AN1 L289F | O5AP2 A105T | O5AU1 | O5H14 | O5H15 V108I S148T T167S | O6C65 T222A | O6C70 L181P | O7E24 S193F P242S | O7E24 | OR10A2 (Homo sapiens)
